Blank lines part the entries; values can stand above or below the compound they belong to.
Legend:
[1] = Chemical stability assessed as half life of hydrolysis in 0.0125 M sodium hydroxide buffer at pH 12.1; format: physicochemical
Procedure, shortened: (§1)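 Half-lives at 37 °C across buffers from pH 4.0 to 14 (1.0, 0.10 and 0.0125 M NaOH; 0.05 M glycine/NaOH pH 10.0; 0.10 M phosphate pH 8.1 and 7.4; 0.05 M citrate pH 4.0). UV decay of the diazeniumdiolate chromophore at λmax. First-order k from the slope of ln(At − Ainf) versus time.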

[2] = Chemical stability assessed as half life of hydrolysis in 0.10 M sodium hydroxide buffer at pH 13.0; format: physicochemical; procedure, shortened: as §1
[3] = Chemical stability assessed as half life of hydrolysis in 0.10 M phosphate buffer at pH 8.1; format: physicochemical; procedure, shortened: as §1
[4] = Chemical stability assessed as half life of hydrolysis in 1.0 M sodium hydroxide buffer at pH 14.0; format: physicochemical; procedure, shortened: as §1
[5] = Chemical stability assessed as half life of hydrolysis in 0.10 M phosphate buffer at pH 7.4; format: physicochemical
Procedure, shortened: (§2)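 Hydrolysis at 37 °C in 1.0 M NaOH, 0.1 M phosphate pH 7.4, or 0.05 M citrate pH 3.8–4.6, followed as first-order loss of the diazeniumdiolate UV absorbance at λmax. k from the ln(At − Ainf) versus time slope; Ainf was extrapolated when the reaction was incomplete. NaOH runs were followed in a thermostated diode-array cell.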

[6] = Chemical stability assessed as half life of hydrolysis in 0.05 M citrate buffer at pH 4.0; format: physicochemical; procedure, shortened: as §1
[7] = Chemical stability assessed as half life of hydrolysis in 0.5 M glycine/sodium hydroxide buffer at pH 10.0; format: physicochemical; conditions: in the assay text read “0.05 M glycine” for “0.5 M glycine”; procedure, shortened: as §1
[8] = Stability assessed as nitric oxide release in presence of human placenta N-acetyl-glucosaminidase measured per mole of glycoside in 0.1 M phosphate buffer at pH 7.4 at 0.10 mM […]; format: ADME; conditions: pH 7.4, 100 µM
Procedure, shortened: (§3)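 37 °C in 0.1 M phosphate pH 7.4 with 0.05 mM DTPA. Jack bean N-acetylglucosaminidase at 0.11 units/mL or human placenta enzyme at 0.044 units/mL; substrate 0.10 or 0.16 mM initial. NO measured by chemiluminescence until evolution stopped, with the curve integrated per mole glycoside. Nitrite in the remaining solution measured by Griess. Enzyme activity verified with PNP-NAG.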

[9] = Stability assessed as nitric oxide release in presence of Jack bean N-acetyl-glucosaminidase measured per mole of glycoside in 0.1 M phosphate buffer at pH 7.4 at 0.10 mM […]; format: ADME; conditions: pH 7.4, 100 µM; procedure, shortened: as §3
[10] = Stability assessed as nitrite release in presence of human placenta N-acetyl-glucosaminidase measured per mole of glycoside in 0.1 M phosphate buffer at pH 7.4 at 0.10 mM by Griess reagent assay; format: ADME; conditions: pH 7.4, 100 µM; procedure, shortened: as §3
[11] = Chemical stability assessed as half life of hydrolysis in 0.1 M phosphate buffer at pH 7.4; format: physicochemical; procedure, shortened: as §2
[12] = Stability assessed as nitrite release in presence of Jack bean N-acetyl-glucosaminidase measured per mole of glycoside in 0.1 M phosphate buffer at pH 7.4 at 0.10 mM by Griess reagent assay; format: ADME; conditions: pH 7.4, 100 µM; procedure, shortened: as §3
[13] = Chemical stability assessed as half life of hydrolysis in 0.05 M citrate buffer at pH 4.6; format: physicochemical; procedure, shortened: as §2
[14] = Chemical stability assessed as half life of hydrolysis in at pH 14; format: physicochemical; conditions: 1.0 M NaOH; procedure, shortened: as §2
[15] = Stability in iNOS deficient mouse macrophage assessed as increase in nitric oxide accumulation at 0.25 mM after 24 hrs; format: ADME, cell-based; conditions: 250 µM
Procedure, shortened: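 Glycoside (0.25 mM initial) incubated 24 h at 37 °C in PBS, in RPMI with 2.5% fetal calf serum, or in that medium while culturing iNOS-deficient mouse peritoneal macrophages. Nitrite in supernatant measured by Griess. Triplicates, mean; one of two experiments.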

[16] = Chemical stability assessed as half life of hydrolysis in 0.05 M citrate buffer at pH 3.8; format: physicochemical; procedure, shortened: as §2
[17] = Stability assessed as nitrite release in presence of Jack bean N-acetyl-glucosaminidase measured per mole of glycoside in 0.1 M phosphate buffer at pH 7.4 at 0.16 mM by Griess reagent assay; format: ADME; conditions: pH 7.4, 160 µM; procedure, shortened: as §3
[18] = Stability assessed as nitric oxide release in presence of human placenta N-acetyl-glucosaminidase measured per mole of glycoside in 0.1 M phosphate buffer at pH 7.4 at 0.16 mM […]; format: ADME; conditions: pH 7.4, 160 µM; procedure, shortened: as §3
[19] = Stability in iNOS-deficient mouse peritoneal macrophages in RPMI medium assessed as increase in nitric oxide release at 0.25 mM after 24 hrs; conditions: 250 µM
[20] = Stability assessed as nitrite release in presence of human placenta N-acetyl-glucosaminidase measured per mole of glycoside in 0.1 M phosphate buffer at pH 7.4 at 0.16 mM by Griess reagent assay; format: ADME; conditions: pH 7.4, 160 µM; procedure, shortened: as §3
[21] = Stability assessed as nitric oxide release in presence of Jack bean N-acetyl-glucosaminidase measured per mole of glycoside in 0.1 M phosphate buffer at pH 7.4 at 0.16 mM […]; format: ADME; conditions: pH 7.4, 160 µM; procedure, shortened: as §3

t1/2 [1]: 3.5 min
t1/2 [2]: 2.7 min
t1/2 [3]: 3.5 min
t1/2 [4]: 2.5 min
t1/2 [5]: 3.1 min
t1/2 [6]: 3.2 min
t1/2 [7]: 2.9 min
SMILES: CCN(CC)/[N+]([O-])=N\OC1CCCCO1 (configuration not stated)

Activity [8]: 1.73 mol/mol
Activity [9]: 1.26 mol/mol
Activity [10]: 0.24 mol/mol
t1/2 [11]: 12 h
Activity [12]: 0.05 mol/mol
t1/2 [13]: 17 h
t1/2 [14]: 0.85 h
Activity [15]: 2
SMILES: CCN(CC)/[N+]([O-])=N/O[C@@H]1O[C@H](CO)[C@@H](O)[C@H](O)[C@H]1NC(C)=O

t1/2 [16]: 28.8 h
t1/2 [11]: 12 h
t1/2 [14]: 0.383 h
SMILES: CCN(CC)/[N+]([O-])=N/O[C@H]1C[C@@H](O)[C@H](O)[C@@H](CO)O1

t1/2 [13]: > 240 h
t1/2 [14]: 0.035 h
SMILES: CCN(CC)/[N+]([O-])=N/O[C@@H]1O[C@H](CO)[C@@H](O)[C@H](O)[C@H]1O

t1/2 [11]: > 240 h
t1/2 [14]: 4.97 h
SMILES: CCN(CC)/[N+]([O-])=N/O[C@H]1O[C@H](CO)[C@@H](O)[C@H](O)[C@@H]1O

t1/2 [11]: > 240 h
t1/2 [13]: > 240 h
t1/2 [14]: 0.067 h
SMILES: CCN(CC)/[N+]([O-])=N/O[C@@H]1O[C@@H](C)[C@@H](O)[C@@H](O)[C@@H]1O

Activity [17]: 0.12 mol/mol
Activity [18]: 1.69 mol/mol
Activity [19]: 4
Activity [20]: 0.36 mol/mol
t1/2 [11]: > 240 h
t1/2 [13]: > 240 h
Activity [21]: 1.72 mol/mol
SMILES: CC(=O)N[C@H]1[C@H](O/N=[N+](\[O-])N2CCCC2)O[C@H](CO)[C@@H](O)[C@@H]1O

— ChEMBL document CHEMBL1157470, “Hydrolytic reactivity trends among potential prodrugs of the O2-glycosylated diazeniumdiolate family. Targeting nitric oxide to macrophages for antileishmanial activity” (J Med Chem, 2008)
